This is a sample that favours compounds with a hit; in the whole collection about 2.3% have one here.
PRMT1 inh: PRMT1 (human) inhibition, primary screen | Q99873 | inhibition, % at 2.79 µM | recombinant PRMT1, activity-based probe fluorescence polarization | hit rate 1.3% among 370,000 | AID 652257;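 active = inhibition above about 21% made by adding two undisclosed values, limit read from the data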
Target sequence (Q99873 whole entry, looked up): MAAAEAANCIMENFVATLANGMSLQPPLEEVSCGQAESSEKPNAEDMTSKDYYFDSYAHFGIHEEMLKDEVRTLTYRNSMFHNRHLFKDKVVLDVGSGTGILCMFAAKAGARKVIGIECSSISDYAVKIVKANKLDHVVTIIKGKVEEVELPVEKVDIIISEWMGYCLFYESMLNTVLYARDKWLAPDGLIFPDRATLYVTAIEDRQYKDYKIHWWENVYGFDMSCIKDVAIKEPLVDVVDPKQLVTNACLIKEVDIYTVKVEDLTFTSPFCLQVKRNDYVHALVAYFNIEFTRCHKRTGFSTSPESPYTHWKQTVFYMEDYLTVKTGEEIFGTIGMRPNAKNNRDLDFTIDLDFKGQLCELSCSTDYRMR
Fam108B counter: counter-screen for RBBP9 inhibitors: inhibitors of mouse Fam108B | hit rate 0.33% among 300,000 | inhibition, % at 9.51 µM | recombinant Fam108B, FP-Rh probe fluorescence polarization;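 active = inhibition above the screen mean inhibition plus 3 SD, computed separately per campaign, cut at about 18% in these data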;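 also: inhibitors lower polarization as less probe binds the enzyme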
PME-1 inh: blocks human protein phosphatase methylesterase 1. Q9Y570. recombinant PME-1, FP-Rh probe fluorescence polarization. inhibition, % at 5.9 µM. hit rate 0.53% among 320,000. AID 2130;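 active = inhibition above the campaign mean of all compounds plus 3 SD, cut at about 26% in these data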;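 also: competitive labeling of PME-1 active site by serine hydrolase directed probe; 0% = PME-1 with DMSO and 100% = wells lacking PME-1 enzyme; inhibitors block probe labeling so polarization falls and inhibition rises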
GSTO1 counter: GSTO1 inhibition, counter-screen for RBBP9 inhibitors. P78417. recombinant GSTO1, activity-based probe fluorescence polarization. inhibition, % at 5.96 µM. hit rate 1.1% among 300,000. AID 1974;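 active = inhibition above the campaign mean inhibition plus 3 SD, cut at about 35% in these data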;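 also: 0% = GSTO1-1 with DMSO and 100% = wells lacking GSTO1-1 enzyme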
RBBP9 inhibitor: inhibitors of human serine hydrolase RBBP9 | O75884 | recombinant RBBP9, FP-Rh probe fluorescence polarization | inhibition, % at 7.94 µM | hit rate 0.2% among 220,000;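 active = inhibition above the campaign mean of all tested compounds plus 3 SD, cut at about 14% in these data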;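 also: plate controls were DMSO wells with RBBP9 for no effect and wells lacking RBBP9 protein for full effect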
Target sequence (O75884 whole entry, looked up): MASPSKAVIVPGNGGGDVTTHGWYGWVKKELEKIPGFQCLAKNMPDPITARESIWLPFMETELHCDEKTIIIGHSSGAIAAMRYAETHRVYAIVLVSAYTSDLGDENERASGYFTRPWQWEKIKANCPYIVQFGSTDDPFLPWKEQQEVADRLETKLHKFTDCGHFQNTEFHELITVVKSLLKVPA
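Test system – recombinant human RBBP9 · Input – RBBP9 2.5 µM in dispensing solution, pre-mixing · Medium – Tris buffer pH 8.0, NaCl, Pluronic · Schedule – preincubation 30 min plus labeling 45 min at 25 °C · Measured by – fluorescence polarization · Measure – % inhibition · Controls – DMSO and no-protein wells · Replicates – one well per compound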
PAD4 inh: blocks human protein arginine deiminase 4 | Q9UM07 | recombinant PAD4, RCA probe fluorescence polarization | inhibition, % at 6.36 µM | hit rate 0.41% among 330,000;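 active = percent inhibition above a cutoff equal to the mean of all tested compounds plus 3 SD, cut at about 15% in these data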;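 also: 0% = PAD4 with RCA probe and DMSO and 100% = probe without PAD4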
PRMT1 confirm: PRMT1 (human) inhibition, FP confirmation | shares compounds with PRMT1 inh | recombinant His-PRMT1, activity-based probe fluorescence polarization | inhibition, % at 2.79 µM | hit rate 42% among 3,300;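 active = mean inhibition across replicates above the hit cutoff derived for the earlier primary screen, cut at about 22% in these data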
* = called active by the depositor; . = not tested or not shown.

SMILES	PRMT1 inh	Fam108B counter	PME-1 inh	GSTO1 counter	RBBP9 inhibitor	PAD4 inh	PRMT1 confirm
CCOC(=O)C1CCCN(C2CC(=O)N(c3ccc(C)c(C)c3)C2=O)C1 (stereo not drawn)	46*	-4	-5	6	-1	-2	4
O=C1C=CC(=O)N1c1ccc2c(c1)C(NC(=O)C(F)(F)F)c1ccccc1-2 (stereo not drawn)	91*	.	.	.	.	.	87*
Cn1c(=O)c2c(nc(NCc3ccccc3)n2C)n(C)c1=O	1	1	5	0	-6	-1	.
S=c1[nH]nc(-c2n[nH]c3c2CCC3)n1N=Cc1cccs1	7	.	.	.	.	.	.
COc1ccccc1NC1=C(Cl)C(=O)N(c2ccccc2)C1=O	12	2	2	12	-7	-4	.
O=C(CCNc1ccc(Br)cc1)c1cccc([N+](=O)[O-])c1	28*	-1	6	5	-4	0	23*
CC(C)CCNC(=O)C(=O)NC1CCCC1	0	2	1	8	-3	-1	.
O=C(NCCNc1ccc([N+](=O)[O-])cc1)c1cccc(Br)c1	2	0	5	0	-9	-3	.
COc1cc(/C=N/n2c(C)nc3ccccc3c2=O)cc(OC)c1O	4	5	-3	2	.	-5	.
COc1ccc(OC)c(S(=O)(=O)N2CCC(C(=O)Nc3cc(C)ccc3C)CC2)c1	-3	1	4	1	-2	-5	.
O=C(CSc1ccc(-c2cccs2)nn1)c1cccs1	28*	-3	-4	0	-6	-2	5
CC(C)(C)c1ccc(C(=O)CC(Sc2ccc(Cl)cc2)C(=O)O)cc1 (stereo not drawn)	73*	-1	-1	-1	-3	3	85*
COc1cccc(/C=C2\SC(=S)N(NC(=O)c3ccncc3)C2=O)c1	37*	1	3	1	-3	-3	13
CCCCc1c(O)nc(SCC(=O)c2ccccc2)n(-c2ccccc2OC)c1=O	40*	2	3	1	-2	2	14
Cn1c(=O)cc(N)n(-c2ccccc2)c1=O	-6	.	.	.	.	.	.
COc1ccccc1NC(=O)Cc1nnc(SCC(=O)NC2CCCCC2)n1C	0	1	-5	12	.	3	.
O=C1C=CC(=O)N1c1cccc(-c2ccccc2)c1	91*	-11	-12	-1	-21	-1	94*
FC(F)(F)c1cc(Cl)c2nc(-c3ccco3)c(Cc3ccccc3C(F)(F)F)n2c1	47*	.	.	.	.	.	15
CCOc1cccc(=O)c2c(C)n(CC(=O)c3ccccc3)c(C)c12	5	1	-5	5	-7	-5	.
CCOC(=O)CSc1nc2c(sc(=S)n2-c2ccccc2)c(=O)n1-c1ccc(OC)cc1OC	1	0	22	-5	.	3	.
CC1CC(C)CN(C(=O)c2nn(C)c3c2CSc2ccccc2-3)C1 (stereo not drawn)	2	0	7	-2	.	-2	.
CCN=C(NCC)SC1CC(=O)N(c2ccc(OC)cc2)C1=O (stereo not drawn)	2	2	0	-1	-13	-5	.
CCOc1ccc(C(=O)N2CCCC2)cc1OC	1	-1	-3	-5	-6	-5	.
COc1ccc(Cc2c(-c3ccco3)nc3ccc(Cl)cn23)c(C)c1	27*	.	.	.	.	.	15
Cc1ccc(F)cc1NC(=O)CSCc1nc2sc(C)c(C)c2c(=O)[nH]1	34*	-3	1	9	.	4	38*
SMILES	PRMT1 inh	Fam108B counter	PME-1 inh	GSTO1 counter	RBBP9 inhibitor	PAD4 inh	PRMT1 confirm
CC(Sc1n[nH]c(-c2ccccc2F)n1)C(=O)Nc1ccc(S(N)(=O)=O)cc1 (stereo not drawn)	-4	.	-2	.	.	-2	.
CCOc1cc(NC(=S)Nc2cccc(OC)c2)c(OCC)cc1NC(=O)C(C)C	9	6	-4	4	-5	4	.
Cc1ccc(-c2n[nH]c(=S)n2/N=C/C=C\c2ccccc2[N+](=O)[O-])cc1	30*	8	6	-6	3	3	15
Cc1ccc(OCCCCNC2CCCCC2)c(C)c1	-2	-2	0	-2	-13	-1	.
O=C(NCc1ccccc1)[C@]1(C(F)(F)F)C[C@H](CCc2ccccc2)CCCO1	-1	3	4	8	.	-1	.
O=C(NC1CCCCC1)C(c1ccnc2ccccc12)n1c(=O)c(-c2cc3ccccc3[nH]2)nc2ccccc21 (stereo not drawn)	-4	.	.	.	.	.	.
O=C(CN1C(=O)C2C3C=CC(C3)C2C1=O)OCC(=O)c1ccc([N+](=O)[O-])cc1 (stereo not drawn)	50*	-5	0	11	.	-12	42*
O=C(NN=Cc1ccccc1C(=O)O)C(=O)NN=Cc1ccccc1C(=O)O	104*	.	.	.	.	.	-1
CCc1ccccc1NC(=O)CN(C)C(=O)COC(=O)c1cccnc1Cl	-4	.	.	.	.	-1	.
Cc1ccc(C2C3=C(CC(C)(C)CC3=O)Nc3[nH]c(=S)[nH]c(=O)c32)cc1 (stereo not drawn)	52*	-2	-15	1	.	6	5
O=C(COC(=O)CNS(=O)(=O)c1cccc(Br)c1)Nc1ccccc1Sc1ccccc1	0	-11	6	4	-8	-1	.
CCC[n+]1c(C)sc2c(OC)ccc(OC)c21	40*	-3	0	-17	-4	11	17
CCOC(=O)c1sc(N)c(C(=O)Nc2ccccc2OC)c1C	26*	3	29*	8	3	2	7
Nc1nnc(SC2CC(=O)N(c3ccccc3)C2=O)s1 (stereo not drawn)	75*	-5	6	5	-8	1	73*
CSc1nnc(N2C(=O)C(O)=C(C(=O)c3ccco3)C2c2ccc(F)cc2)s1 (stereo not drawn)	43*	-2	-4	0	.	-36	11
Cn1cnnc1SCc1ccc(-c2ccc(Br)cc2)o1	30*	-5	-2	8	-3	-12	3
CCN(C(=O)COc1cccc2cccnc12)C1CCS(=O)(=O)C1 (stereo not drawn)	33*	-1	-3	21	-6	-8	4
Cn1ccnc1SCC(=O)Nc1cccc(C(F)(F)F)c1	-1	-6	-7	10	-5	3	.
CC(=O)OC1CC(c2cc(C(C)(C)C)c(O)c(C(C)(C)C)c2)=NO1 (stereo not drawn)	0	0	-2	-10	-4	0	.
O=c1c2sccc2nc(SCc2cc(=O)n3ccccc3n2)n1Cc1ccccn1	27*	-2	2	6	-2	2	15
Cc1ccc2nc(-c3ccc(NC(=O)CSc4nnc(-c5cccc(Cl)c5)n4Cc4ccco4)cc3)sc2c1	47*	.	.	.	.	.	13
CC(C)c1ccc(CCNC(=O)CSC(=S)N2CCCC2)cc1	32*	2	4	-5	.	3	15
COc1cccc(NC(=O)CSC(N)=O)c1	63*	4	-2	4	-15	13	87*
N#CC1=C(N)n2c(s/c(=C\c3cccs3)c2=O)=C(C#N)C1c1cccs1 (stereo not drawn)	21	4	5	2	-8	-2	.

High-throughput results from PubChem.
